Compound activity from PubChem BioAssay.
This is a sample that favours compounds with a hit; in the whole collection about 2.5% have one here.
DENV2 CPE – inhibitors of DENV2 cytopathic effect, primary screen, cell-based, plate reader, single concentration; DENV2-infected cells, cytopathic effect rescue; CPE inhibition, % at 9.99 µM; 350,000 tested, 1.7% active; AID 651640, 2012; in the data active = CPE inhibition above about 20%, passing the limit was not always enough; tested in BHK-21 cells;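 also: 0% = median of neutral control wells and 100% = median of positive control wells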
E-selectin induc – E-selectin induction in HUVECs, primary screen, imaging, HUVEC, immunofluorescence imaging, single point | activation, % at 7.58 µM | P16581 | normalized: neutral wells 0, TNF-alpha wells 100 | 260,000 tested, 0.37% active;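 active = mean E-selectin-positive cell signal at least 10% of the positive control, reached in at least 60% of replicates, without over 20% cell loss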
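assay system = HUVEC, human umbilical vein endothelial cells | input = 3,000 HUVEC seeded per well | medium = EGM-2 growth medium on 0.1% gelatin-coated wells | dosing = one compound dose added by pin transfer | signal = immunofluorescence imaging | read-out basis = % PE-positive cells | control set = TNF-alpha, DMSO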
ERAP1 HTS inh – human ERAP1 aminopeptidase inhibitors, primary screen, biochemical, single point, plate reader; recombinant ERAP1, Leu-AMC fluorescence, 60 min; inhibition, % at 10.7 µM; 340,000 tested, 0.15% active; AID 652197, 2013;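 active = mean replicate inhibition of at least 30%, or all replicates individually reaching that 30% level; inactive = mean below 30% and not every replicate reaching it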;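 also: 0% = neutral control wells and 100% = L-leucinethiol positive control wells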
SIRT5 block – SIRT5 desuccinylase inhibitors, primary screen, biochemical, fluorescence imaging, single point, set 5; NAD-dependent protein deacylase sirtuin-5, mitochondrial (Homo sapiens), Q9NXA8; Purified SirT5, succinyl-peptide AMC, trypsin-coupled fluorescence; inhibition, % at 15 µM; 330,000 tested, 1.1% active; AID 652115, 2013; in the data active = inhibition above about 15%
PglD DTNB – C. jejuni PglD acetyltransferase inhibitors, primary screen, biochemical, DTNB colorimetric, single point. UDP-N-acetylbacillosamine N-acetyltransferase PglD (Campylobacter jejuni). purified PglD enzyme, DTNB colorimetric CoA detection. inhibition, % at 12.5 µM. 360,000 tested, 0.098% active; in the data active = inhibition above about 16%, passing the limit was not always enough
* marks the source's active call; other numbers are inactive results; . = no result shown; ! = not confirmed by another sample.

SMILES	DENV2 CPE	E-selectin induc	ERAP1 HTS inh	SIRT5 block	PglD DTNB
CCN(c1ccccc1)S(=O)(=O)c1cccc(C(=O)NCCOc2ccccc2OC)c1	11.5	0.8	2.2	-7.3	-3.7
Cc1cc(C)cc(N2CC(c3nc4ccccc4n3C)CC2=O)c1 (stereo not drawn)	-6.2	.	102.6*	0.0	-0.7
N#C[C@@H]1[C@@H](c2ccccc2-c2ccccc2F)[C@@H](CO)N1C(=O)C1CC1	3.4	-0.1	0.4	-1.9	.
CCC1=C(OC(=O)N(CC)CC)N2C(=O)OC(=NCCOC)[C@]2(Cc2ccccc2)[C@H]2C1=CC[C@H]1C(=O)N(CC)C(=O)[C@H]12	21.1*	0.5	-1.3	.	-4.8
Oc1ccccc1	-0.1	.	4.8	.	.
Clc1ccc(-c2csc(-c3cccnc3)n2)s1	51.0*	0.0	.	-1.1	2.9
CCO[C@H]1OC(C(=O)Nc2ccccc2)=C[C@@H](c2coc3ccccc3c2=O)[C@@H]1CCCO	23.3*!	0.0	0.1	5.4	-1.6
C[C@H](CO)N1C[C@H](C)[C@H](CN(C)Cc2ccc(C(=O)O)cc2)Oc2ccc(NC(=O)Cc3cn(C)c4ccccc34)cc2C1=O	70.3*	-4.7	1.1	-3.8	-0.9
Cc1cccc(C(=O)NCCNC(=O)c2cccc(C)c2)c1	4.7	-0.1	1.4	10.0	6.8
C[C@@H]1CCCCO[C@H](CN(C)S(=O)(=O)c2ccc(F)cc2)[C@H](C)CN([C@@H](C)CO)C(=O)c2cc(NS(C)(=O)=O)ccc2O1	-7.0	0.0	-8.1	0.2	3.2
O=C(c1cnccn1)N1CC[C@@H]2[C@@H](CO)Nc3ccc(-c4ccccc4F)cc3[C@@H]21	113.8*	0.0	0.4	1.0	4.2
COc1cccc(NC(=O)CN(C)C(=O)c2cccc(S(=O)(=O)N3c4ccccc4CC3C)c2)c1 (stereo not drawn)	57.8*	0.5	-4.0	-1.6	3.2
CC(C)CC#Cc1cnc2c(c1)C(=O)N([C@@H](C)CO)C[C@H](C)[C@H](CN(C)C(=O)Cc1ccncc1)O2	1.8	-0.3	1.1	0.0	1.5
CC(C)NC(=O)Nc1ccc2c(c1)C(=O)N([C@H](C)CO)C[C@H](C)[C@@H](CN(C)Cc1ccc(Cl)c(Cl)c1)O2	-4.5	1.9	2.6	24.3*	-2.0
C[C@@H]1CN([C@H](C)CO)C(=O)c2cc(NC(=O)C3CCCCC3)ccc2O[C@H]1CN(C)C(=O)Nc1ccc(F)cc1	55.4*	-0.7	1.5	-3.4	-1.5
Cc1ccc(NC(=O)[C@H](NC(=O)[C@@H]2Cc3ccccc3CN2)c2ccccc2)cc1	-7.2	.	-9.4	-1.6	2.5
Nc1cc(Cl)cc2c1-c1ccc(Cl)cc1C2O (stereo not drawn)	0.1	0.1	-7.5	1.1	-3.0
Cc1ccc(S(=O)(=O)N[C@@H]2CC[C@@H](CCNC(=O)CN3CCOCC3)O[C@H]2CO)cc1	25.9*	0.5	-0.5	-0.9	-0.3
COc1ccc(NC(=O)N2CCCCN3[C@H](C2)[C@@H](c2ccc(-c4ccccc4F)cc2)[C@@H]3CO)cc1	-25.2	1.4	1.8	7.6	-1.2
COc1ccc(NC(=O)CN(C)C(=O)CCSc2ccc(C)cc2)cc1	61.9*	.	-1.9	-2.7	0.7
CCn1c(SCC(=O)NCc2cccs2)nc2c1c(=O)n(C)c(=O)n2C	.	.	.	.	-1.1
CCC(=O)Nc1cccc(C2=NN(c3ccccc3)C(c3ccc(OC)cc3)C2)c1 (stereo not drawn)	-1.6	0.0	-3.1	-7.8	-5.8
CCOC(=O)[C@]12CCC=C1N(Cc1ccccc1)C(=O)[C@H](CC(=O)NCc1ccc(C)o1)C2	-13.5	0.7	.	-3.7	.
OC(CSc1ccc(F)cc1)CN1CCN(c2ccccc2)CC1 (stereo not drawn)	16.6	56.1*	-0.5	-1.4	.
Cc1ccc2c(c1)N(CC(=O)NC1CCCC(C)C1C)C(=O)c1cccnc1O2 (stereo not drawn)	7.9	0.0	-1.6	.	0.3
Cc1ccc(C(=O)NC(=S)Nc2ccccc2C(F)(F)F)c(C)c1	.	.	.	.	-8.3
